Bioassay records (PubChem)
Compounds with a hit are over-represented: about 4.2% of the library has one in this group of screens.
TAAR1 ag: human TAAR1 agonism; AID 624467; activation, % at 3 µM; CHO RD-HGA16 TAAR1, Fluo-8 calcium fluorescence; vehicle wells 0%, saturating PEA agonist 100%; 0.99% of 360,000 active; Q96RJ0;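 active = activation above the mean activation of all test compounds in the run plus 3 SD, cut at about 38% in these data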
Target sequence (Q96RJ0 whole entry, looked up): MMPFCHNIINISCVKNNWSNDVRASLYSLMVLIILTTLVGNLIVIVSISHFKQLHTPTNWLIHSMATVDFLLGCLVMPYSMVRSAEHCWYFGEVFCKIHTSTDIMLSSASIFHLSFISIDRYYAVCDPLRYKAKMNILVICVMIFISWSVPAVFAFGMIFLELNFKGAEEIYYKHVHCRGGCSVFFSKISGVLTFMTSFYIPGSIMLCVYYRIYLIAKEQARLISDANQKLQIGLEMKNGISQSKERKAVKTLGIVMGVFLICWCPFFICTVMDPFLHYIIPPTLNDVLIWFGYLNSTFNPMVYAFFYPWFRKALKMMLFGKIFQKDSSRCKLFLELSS
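Test system: RD-HGA16 (CHO) cells co-expressing Gα16 and hTAAR1; dosing: one-point dosing at 3 µM (nominal); timing: 17-24 h seeding, 75 min 37 °C dye, 30 min RT; signal: kinetic Fluo-8 calcium fluorescence; read-out basis: % activation relative to PEA EC100 response; controls: DMSO and PEA EC100; replicates: n 1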
CHO parental Ca: signal in parental CHO cells, OX1R antagonist counter-screen. parental CHO-K1, ATP-induced calcium, Fluo-8 fluorescence. inhibition, % at 5.6 µM. 0.63% of 330,000 active. AID 463079;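 active = inhibition above that plate's mean sample inhibition plus 3 SD, cut at about 26% in these data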;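 also: 0% = ATP-challenged DMSO wells and 100% = DMSO wells without ATP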
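Material: Parental CHO cells | Reagent: ATP | Compound dosing: Single nominal dose of 5.6 µM per compound | Detection: Intracellular calcium via Fluo-8 no-wash fluorescent dye | Read-out: % inhibition of ATP-induced calcium mobilization | Benchmarks: Low control ATP plus DMSO, high control DMSO only | Replicates: Singlicate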
TAAR1 antagonist: human TAAR1 antagonism. 1.5% of 360,000 active. CHO RD-HGA16 TAAR1, Fluo-8 calcium fluorescence, antagonist. AID 624466. Q96RJ0. inhibition, % at 3 µM;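 active = inhibition above a per-plate cutoff, the mean inhibition of test compounds on that plate plus 3 SD, cut at about 49% in these data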;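 also: 0% = DMSO plus EC80 beta-PEA response and 100% = DMSO alone without agonist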
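Test system: hTAAR1-expressing CHO RD-HGA16 cells, Gα16-coupled; Probe or stimulus: EC80 β-phenethylamine stimulus; Compound dosing: single nominal final test compound concentration of 3 µM; Timing: 140 s kinetic read after compound, 140 s after agonist; Signal: Fluo-8 calcium-sensitive fluorescence; Measure: % inhibition of agonist calcium response; Controls: DMSO and EC80 PEA controls.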
OX1R antag-1: antagonists of human orexin 1 receptor (OX1R). AID 485270. 1.8% of 330,000 active. OX1R-expressing cells, FRET antagonist read-out. O43613. inhibition, % at 6.6 µM; in the data active = inhibition mostly above about 38%, no sharp cut-off; inactive = mostly below about 40%;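 also: 0% = agonist challenge alone and 100% = reference antagonist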
GalR3 antagonist: human GalR3 antagonism; O60755; HEK293 GalR3-CNG cAMP membrane potential fluorescence; galR3 body fused to GalR1 C-terminus; inhibition, % at 3 µM; 0.44% of 360,000 active;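 active = inhibition above the screen-wide average plus 3 SD, cut at about 13% in these data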;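 also: forskolin and galanin both at EC90 stimulate the cells; cAMP rise reported by CNG channel membrane potential dye signal; 0% = forskolin plus galanin with DMSO and 100% = forskolin alone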
Target sequence (O60755 1-299 limits assumed): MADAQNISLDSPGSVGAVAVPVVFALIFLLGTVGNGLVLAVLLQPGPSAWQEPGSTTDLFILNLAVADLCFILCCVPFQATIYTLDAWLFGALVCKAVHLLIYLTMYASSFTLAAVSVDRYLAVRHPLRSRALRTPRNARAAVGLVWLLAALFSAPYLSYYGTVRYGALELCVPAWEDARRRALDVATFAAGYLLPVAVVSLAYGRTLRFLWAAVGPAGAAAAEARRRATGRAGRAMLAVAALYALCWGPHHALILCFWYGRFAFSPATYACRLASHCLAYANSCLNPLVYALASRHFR
OX1R antag-2: human HCRTR1 antagonism; CHO/OX1R cells, Fluo-8 calcium fluorescence, orexin A; inhibition, % at 5 µM; 0.43% of 330,000 active; AID 434989;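 active = inhibition above its plate's threshold, mean inhibition of all tested compounds on the plate plus 3 SD, cut at about 37% in these data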;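 also: 0% = orexin A challenge wells and 100% = SB-334867-A antagonist wells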
* marks the source's active call; other numbers are inactive results; . = no result shown.

SMILES	TAAR1 ag	CHO parental Ca	TAAR1 antagonist	OX1R antag-1	GalR3 antagonist	OX1R antag-2
C=CCOC(=O)c1[nH]c2c(c1C)C(=O)CC(c1ccco1)C2 (configuration not stated)	.	-8	.	15	.	-11
CN(c1ccccc1)S(=O)(=O)c1cccc(C(=O)NNC(=O)c2ccccc2)c1	7	31	2	46*	-4	9
O=c1cc(-c2ccc(F)cc2)oc2ccccc12	0	-15	-4	21	-1	-10
O=[N+]([O-])c1ccc(N2CCc3ccccc3C2)cc1	7	-4	4	52*	-6	5
CCCCOc1ccc(CC(=O)NO)cc1	2	44*	-18	4	-2	0
O=C(C1CCCN(c2nnc(-n3cccc3)s2)C1)N1CCN(c2ccccc2)CC1 (configuration not stated)	7	-8	39	18	1	-69
O=C(O)C1C2C=CC(C2)C1C(=O)NCCCN1CCOCC1 (configuration not stated)	3	-2	1	-2	-4	-19
COc1cc2sc3cc(NCc4ccc5c(c4)OCO5)ccc3c(=O)c2cc1OC	3	-1	16	50*	5	1
CCCCNC(=S)N1CCN(CC)CC1	39*	4	-35	6	-4	7
CNC(=S)N(CCc1c(C)[nH]c2ccc(F)cc12)Cc1cccnc1	8	-5	6	-1	-8	-18
CC(=O)NS(=O)(=O)c1ccc(NC(=S)NC(=O)Cc2ccccc2)cc1	7	4	-9	-4	-6	9
COc1ccc(C(=O)N2CCN(c3ccc(NC(=O)c4cccnc4)cc3)CC2)cc1	2	-10	-5	23	-2	-7
CN1OC[C@@H]2CN(C(=O)CCc3ccccc3)[C@H](c3ccc(-n4ccnc4)cc3)C[C@@H]21	2	.	-9	.	-7	.
COc1ccc(S(=O)(=O)N(CC(N)=O)C2CCCCC2)cc1Cl	22	-6	-6	13	-5	-20
CC1CC(C)CN(S(=O)(=O)c2ccc(C(=O)NCc3ccc4c(c3)OCO4)cc2)C1 (configuration not stated)	1	-6	15	3	-3	-17
COCCn1c(SCC(=O)Nc2ccc(F)cc2)nc2c(oc3ccccc32)c1=O	9	-12	-7	17	-1	-26
COc1ccc(C(=O)CCC(=O)NCCc2ccccc2F)cc1	39*	-10	71*	-4	-9	8
COc1cc(OC)cc(-c2nc3nc(C)c(CCC(=O)O)c(C)n3n2)c1	8	-8	4	17	-6	-16
Cc1csc(=O)n1CCC(=O)OCC(=O)Nc1cc(Cl)ccc1[N+](=O)[O-]	4	-8	-16	53*	-4	-18
Cn1c2ccccc2c(=O)c2cc(C#Cc3ccc(N)cc3)ccc21	13	-17	49*	58*	-4	-31
CCC(=O)OCC(=O)Nc1ccc(OC)cc1[N+](=O)[O-]	7	-4	-4	49*	0	-5
O=C(Nc1ncccn1)c1ccc([N+](=O)[O-])cc1[N+](=O)[O-]	1	7	-21	73*	-1	-12
O=c1nc(N2CCCCCC2)nc(N2CCCCCC2)[nH]1	15	-15	-2	17	-1	-16
Cc1c(O)ccc(C(=O)CN2CCN(Cc3ccc4c(c3)OCO4)CC2)c1O	4	-7	-3	7	-1	-3
O=C(OCc1cc([N+](=O)[O-])cc2c1OCOC2)c1cccnc1SC(F)F	0	.	-7	.	-2	.
SMILES	TAAR1 ag	CHO parental Ca	TAAR1 antagonist	OX1R antag-1	GalR3 antagonist	OX1R antag-2
O=S(=O)(c1cc(F)ccc1F)N1CCN(c2ccccn2)CC1	-1	3	-2	14	-10	-2
O=c1[nH]c2cc(C(F)(F)F)ccc2n1-c1cc(C(F)(F)F)ccc1O	2	84*	-7	22	-2	51*
Cc1cccc(OS(=O)(=O)NC(=O)OCC2CCCN3CCCCC23)c1 (configuration not stated)	0	1	6	-1	-6	-21
CCOC(=O)C1CCN(c2nc(-c3ccccc3)nc3c2oc2ccccc23)CC1	-1	-11	-30	19	0	-31
COc1ccc(C(=O)NCCc2cn3ccc(C)cc3n2)cc1	0	-10	-1	-2	.	-6
Cc1cccc(OCc2nnc(SCC(=O)Nc3sc(C)c(C)c3C#N)n2C)c1	42*	7	22	7	-1	6
O=C(N/N=C/c1ccccc1[N+](=O)[O-])c1cccs1	2	-8	12	32	-4	-6
COc1ccc(N2CCN(C(=O)COC(=O)CSc3ccccc3)CC2)cc1	1	.	-21	.	-3	.
Cc1ccccc1NC(=O)CC1S/C(=N/c2nccs2)N(C)C1=O (configuration not stated)	5	-12	3	27	-2	-18
Cc1cc(C(=O)Nc2cccc(C(=O)O)c2)c(C)o1	6	-6	14	6	-5	-18
CCN(c1ccc(OC)cc1)S(=O)(=O)N1CCCC(C(=O)NCc2ccc(OC(C)C)cc2)C1 (configuration not stated)	0	.	-3	.	-5	.
Cc1cccc(-c2cc(C(=O)NCc3ccccn3)c3ccccc3n2)c1	11	-13	53*	14	0	-23
Cc1nccn1CCCNC(=O)c1nc(Cn2cc([N+](=O)[O-])cn2)no1	1	0	-23	12	13*	6
Cc1c(C(=O)NCc2ccc(C(C)C)cc2)sc(=O)n1Cc1cccc(F)c1	48*	.	53*	.	-8	.
Cc1ccccc1OCCOC(=O)c1ccc(S(=O)(=O)N2CCCC2)cc1	4	30*	30	9	-3	11
Cc1ccccc1C(=O)Nc1ccc(N2CCCC2)cc1	14	-33	54*	8	-4	-19
